From ChEMBL document CHEMBL5136979, “An Open Drug Discovery Competition: Experimental Validation of Predictive Models in a Series of Novel Antimalarials” (J Med Chem, 2021) come the findings set out here.

Active and inactive are the calls of the source.

The subject of test [1] is Plasmodium falciparum. Briefly: Antimalarial activity against chloroquine-sensitive Plasmodium falciparum 3D7 assessed as parasite growth inhibition. It counts as functional, organism-based. The method, boiled down: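 P. falciparum 3D7 asexual blood stages grown in 5% human RBC suspension in RPMI 1640 with 0.5% Albumax II, 12 mM bicarbonate, 0.2 mM hypoxanthine (pH 7.3), gentamicin, 37 °C, 1% O2/3% CO2/N2. 10-point, 1-in-3 dilution series from 10 or 25 μM top. SYBR Green I DNA fluorescence (ex 485/em 528 nm). IC50 from ≥3 independent experiments.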

In test [2] the test system is Plasmodium falciparum. Briefly: Inhibition of Plasmodium falciparum Dd2 ATP4 assessed as increase in cytosolic pH at 5 uM by fluorescence spectrometry. The method, boiled down: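 Saponin-isolated (0.05% w/v final) Dd2 trophozoites loaded with pH-sensitive dye BCECF. Fluorescence read and calibrated at 37 °C in plate reader or 1 mL suspensions. Compound at 5 μM. Scored as active if it caused cytosolic alkalinization like 50 nM cipargamin.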

Test [3] has as its system Plasmodium falciparum. Briefly: Inhibition of Plasmodium falciparum Dd2 ATP4 assessed as increase in cytosolic [Na+] at 1 uM by fluorescence spectrometry. The method, boiled down: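 Dd2 trophozoites freed from erythrocytes with saponin (0.05% w/v final), loaded with Na+-sensitive dye SBFI. Fluorescence measured and calibrated at 37 °C in plate reader or 1 mL cuvette suspensions. Compound tested at 1 μM. Scored as active if it raised cytosolic [Na+] like 50 nM cipargamin.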

On to `FC(F)Oc1ccc(-c2nnc3cncc(OCCc4ccco4)n23)cc1`, for which the IC50 in the test on Plasmodium falciparum [1] is 1.24 µM.
Take `NCc1cccc(CCOc2cncc3nnc(-c4ccc(Cl)cc4)n23)c1`: the IC50 in the test on Plasmodium falciparum [1] is 10 µM.
For `O=C(Nc1ccc(F)c(Cl)c1)c1cncc2nnc(-c3ccc(OC(F)F)cc3)n12`, the 50% inhibitory concentration (IC50) in the test on Plasmodium falciparum [1] turned out to be 0.191 µM. The inhibition entry in the test with Plasmodium falciparum [2] and with Plasmodium falciparum [3] was “Active” throughout.
On to `O=C(Cc1cccc(Cl)c1)Nc1cn2c(-c3ccc(OC(F)F)cc3)nnc2cn1`, for which the IC50 with Plasmodium falciparum [1] was greater than 10 µM.
The same measure, in the same setting: next, `CC(O)COc1cncc2nnc(-c3ccc(OC(F)F)cc3)n12` (stereo not drawn): greater than 25 µM.
With `O=C(Nc1ccc(Cl)cc1)c1cncc2nnc(-c3ccc(OC(F)F)cc3)n12`, in the test with Plasmodium falciparum [1], the IC50 stood at 5 µM. Also, the inhibition entry in the test with Plasmodium falciparum [2] and with Plasmodium falciparum [3] was “Active” in each case.
As to `FC(F)Oc1ccc(-c2nnc3cncc(OCCc4ccccc4)n23)cc1`, the half-maximal inhibitory concentration (IC50) in the test on Plasmodium falciparum [1] was found to be 0.37 µM. In addition, the inhibition entry in the test on Plasmodium falciparum [2] and in the test with Plasmodium falciparum [3] was “Active” in each case.
Regarding `Nc1cccc(CCOc2cncc3nnc(-c4ccc(Cl)cc4)n23)c1`, in the test with Plasmodium falciparum [1], the concentration for half-maximal inhibition (IC50) worked out at 2.42 µM. In addition, the inhibition result in the test with Plasmodium falciparum [2] and with Plasmodium falciparum [3] was “Active” in each case.
As for `O=C(NCc1cccc(C(F)(F)F)c1Cl)c1cncc2nnc(-c3ccc(OC(F)F)cc3)n12`, the IC50 in the test with Plasmodium falciparum [1] was found to be 0.309 µM. The inhibition result in the test with Plasmodium falciparum [2] and with Plasmodium falciparum [3] was “Active” each time.
Regarding `Fc1ccc(CCNc2cn3c(-c4ccc(OC(F)F)cc4)nnc3cn2)cc1`, in the test on Plasmodium falciparum [1], the concentration for half-maximal inhibition (IC50) was greater than 10 µM.
Take `O=C(Nc1ccnc(C(F)(F)F)c1)c1cncc2nnc(-c3ccc(OC(F)F)cc3)n12`: the IC50 in the test on Plasmodium falciparum [1] was 0.14 µM. In addition, the inhibition result with Plasmodium falciparum [2] and in the test on Plasmodium falciparum [3] was “Active” each time.
For `Cc1ccc(COc2cncc3nnc(-c4ccc(C(C)C)cc4)n23)cn1`, the IC50 with Plasmodium falciparum [1] is greater than 25 µM.
For the molecule `FC(F)Oc1ccc(-c2nnc3cncc(OCC(F)(F)F)n23)cc1`, the IC50 with Plasmodium falciparum [1] is greater than 10 µM.
In the case of `CC(C)(C)Oc1ccc(-c2nnc3cncc(OCC(O)c4ccc(F)c(F)c4)n23)cc1` (stereo not drawn), the concentration for half-maximal inhibition (IC50) in the test on Plasmodium falciparum [1] turned out to be 0.46 µM. Moreover, the inhibition entry in the test with Plasmodium falciparum [2] and in the test on Plasmodium falciparum [3] was “Active” throughout.

As usually defined, the IC50 is the concentration at which inhibition is half-maximal.
